Assay results: ChEMBL document CHEMBL1154100, “Tetrahydroisoquinolines as dopaminergic ligands: 1-Butyl-7-chloro-6-hydroxy-tetrahydroisoquinoline, a new compound with antidepressant-like activity in mice” (Bioorg Med Chem, 2009)
pKi: −log10 of the molar value. Calls of active or inactive are those of the source. No cut-off for these calls is given here.

Tests used:
[1] = target: Sodium-dependent dopamine transporter (Rattus norvegicus) (UniProt P23977); assay: Inhibition of DAT in Wistar rat striatal synaptosomes at 100 uM by [3H]dopamine uptake assay; assay type: subcellular; conditions: Brain
Chain of Sodium-dependent dopamine transporter (Rattus norvegicus) (P23977 whole entry): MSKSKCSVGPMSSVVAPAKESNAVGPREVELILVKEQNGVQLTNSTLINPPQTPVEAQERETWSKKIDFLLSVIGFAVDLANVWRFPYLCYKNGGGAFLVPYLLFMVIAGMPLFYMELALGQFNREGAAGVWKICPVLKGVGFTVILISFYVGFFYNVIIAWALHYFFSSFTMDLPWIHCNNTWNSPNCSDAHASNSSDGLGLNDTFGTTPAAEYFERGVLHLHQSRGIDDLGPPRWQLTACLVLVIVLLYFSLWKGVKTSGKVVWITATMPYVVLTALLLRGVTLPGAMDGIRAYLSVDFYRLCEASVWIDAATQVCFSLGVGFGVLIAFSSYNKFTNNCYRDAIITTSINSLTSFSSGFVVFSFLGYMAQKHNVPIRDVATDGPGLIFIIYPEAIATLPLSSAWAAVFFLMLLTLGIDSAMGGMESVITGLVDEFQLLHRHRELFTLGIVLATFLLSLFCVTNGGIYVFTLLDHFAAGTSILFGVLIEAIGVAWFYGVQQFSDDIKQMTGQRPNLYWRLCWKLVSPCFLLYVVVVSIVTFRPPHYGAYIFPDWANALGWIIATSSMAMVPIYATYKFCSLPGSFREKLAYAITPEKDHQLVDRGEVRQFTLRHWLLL
In short: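 Synaptosomes were prepared from female Wistar rat striatum at 0–4 °C. Tissue was homogenized in 0.32 M sucrose, spun twice at 1000g for 10 min, and the pooled supernatants were spun at 16,000g for 30 min. The pellet was taken up in Krebs medium (pH 7.6, with glucose). Samples were preincubated for 10 min at 37 °C with pargyline, then given 0.5 nM final [³H]dopamine for 10 min. Uptake was stopped by ice-cold dilution and rapid fiberglass filtration.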

D(1A) dopamine receptor = D(1A) dopamine receptor (Rattus norvegicus, UniProt P18901); assay: Displacement of [3H]SCH23390 from dopamine D1 receptor in Wistar rat striatal membrane by liquid scintillation counting; assay type: cell membranes, Striatum
Chain of D(1A) dopamine receptor (P18901 whole entry): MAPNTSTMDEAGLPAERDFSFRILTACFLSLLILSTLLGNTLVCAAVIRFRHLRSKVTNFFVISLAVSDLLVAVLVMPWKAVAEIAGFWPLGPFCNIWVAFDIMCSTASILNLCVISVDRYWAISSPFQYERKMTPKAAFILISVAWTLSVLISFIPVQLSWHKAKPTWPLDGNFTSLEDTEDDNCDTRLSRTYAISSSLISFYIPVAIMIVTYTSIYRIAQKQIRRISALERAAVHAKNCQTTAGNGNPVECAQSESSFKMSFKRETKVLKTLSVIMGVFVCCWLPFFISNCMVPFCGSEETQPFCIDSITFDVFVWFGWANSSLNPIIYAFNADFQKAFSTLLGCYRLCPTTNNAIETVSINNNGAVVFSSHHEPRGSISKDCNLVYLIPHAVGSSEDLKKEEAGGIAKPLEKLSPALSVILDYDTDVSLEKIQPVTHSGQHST
In short: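 Female Wistar rat striatum homogenized in 50 mM Tris-HCl pH 7.4, then washed twice at 49,000g. Membranes were resuspended in Tris-ions buffer (NaCl, CaCl2, KCl, MgCl2, 0.1% ascorbate). [3H]-SCH23390 displacement was read by filtration and scintillation counting. Ki was derived using KD 0.36 nM; 3–6 independent runs in duplicate, mean SEM.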

D(2) dopamine receptor = D(2) dopamine receptor (Rattus norvegicus, UniProt P61169); assay: Displacement of [3H]raclopride from dopamine D2 receptor in Wistar rat striatal membrane by liquid scintillation counting; assay type: cell membranes, Striatum; conditions: for Ki: read-out: pKi (converted)
Chain of D(2) dopamine receptor (P61169 whole entry): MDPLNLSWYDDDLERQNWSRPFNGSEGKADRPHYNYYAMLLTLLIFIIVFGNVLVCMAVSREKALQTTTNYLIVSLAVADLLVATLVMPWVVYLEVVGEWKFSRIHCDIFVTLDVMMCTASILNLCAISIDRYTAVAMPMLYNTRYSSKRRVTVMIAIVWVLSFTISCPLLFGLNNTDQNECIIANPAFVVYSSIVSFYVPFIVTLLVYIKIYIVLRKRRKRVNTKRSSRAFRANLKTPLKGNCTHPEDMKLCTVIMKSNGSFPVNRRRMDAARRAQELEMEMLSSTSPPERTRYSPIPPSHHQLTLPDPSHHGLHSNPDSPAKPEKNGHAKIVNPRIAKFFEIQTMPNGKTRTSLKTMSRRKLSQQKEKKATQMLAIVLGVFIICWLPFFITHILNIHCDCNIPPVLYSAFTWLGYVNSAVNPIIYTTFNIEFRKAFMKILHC
In short: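 Striata from female Wistar rats (200–220 g) were homogenized in 50 mM Tris-HCl (pH 7.4) and centrifuged twice at 49,000g for 15 min at 4 °C. Membranes were resuspended in Tris buffer containing 120 mM NaCl, 2 mM CaCl₂, 5 mM KCl, 1 mM MgCl₂ and 0.1% ascorbic acid (pH 7.4). Samples were filtered, washed with cold buffer and counted by scintillation. Ki was derived using a [³H]raclopride KD of 1,25 nM, from 3–6 determinations run in duplicate.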

Rattus norvegicus = species: Rattus norvegicus; assay: Selectivity for Wistar rat dopamine D2 receptor over Wistar rat dopamine D1 receptor

Structure (SMILES) | Activity [1] | pKi (D(1A) dopamine receptor) | Ki (D(2) dopamine receptor) | fold change (FC) (Rattus norvegicus) | pKi (D(2) dopamine receptor; read-out: Ki)
O=C(CCCN1CCC(O)(c2ccc(Cl)cc2)CC1)c1ccc(F)cc1 | – | – | – | 20 | –
CCCCC1c2cc(OC)c(Cl)cc2CCN1C (stereo not given) | inactive | 5.14 | 3770 nM | 2.7 | –
CCCCC1NCCc2cc(Cl)c(O)cc21 (stereo not given) | inactive | 5.92 | – | 17 | 7.04

Further lines, with some results ahead:

Activity [1] | pKi (D(1A) dopamine receptor) | Ki (D(2) dopamine receptor) | fold change (FC) (Rattus norvegicus) | Structure (SMILES) | pKi (D(2) dopamine receptor; read-out: Ki)
inactive | 6.61 | 1120 nM | 0.2 | Oc1cc2c(cc1Cl)CCNC2c1ccccc1 (stereo not given) | –
inactive | 6.95 | 207 nM | 0.6 | CN1CCc2cc(Cl)c(O)cc2C1Cc1ccccc1 (stereo not given) | –
inactive | 5.63 | 968 nM | 5 | COc1cc2c(cc1Cl)CCNC2Cc1ccccc1 (stereo not given) | –
inactive | 5.79 | 1530 nM | 0.8 | COc1cc2c(cc1Cl)CCN(C)C2Cc1ccccc1 (stereo not given) | –
